Most compounds without a hit are left out; they make up all but 2.3% or so of the library.
SR-BI uptake up – SR-BI HDL lipid transfer activation; CHO ldlA[mSR-BI] cells, DiI-HDL uptake fluorescence, 3 h; 100 = double the neutral-control signal; 320,000 compounds, 0.096% hits; activation, % at 12.5 µM;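 active = mean replicate activation of at least 60% and every replicate at or above 60%; inconclusive = mean or all-replicate condition met, but not both; inactive = mean below 60% and not all replicates reaching 60%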;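 note: 0% = median plate neutral-control signal and 100% = twice that signal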
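Test system: SR-BI-overexpressing, LDLR-lacking CHO cells. Measured by: DiI fluorescence, bottom read. Medium: Ham's F12 with 0.5% BSA, HEPES 25 mM, pH 7.4. Timing: 3 h uptake period with compound, 37 °C.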
SR-BI HDL uptake – mouse SR-BI HDL lipid transfer inhibition. Q61009. ldlA[mSR-BI] CHO cells, DiI-HDL uptake fluorescence, 3 h. inhibition, % at 12.5 µM. 320,000 compounds, 0.96% hits;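 active = mean replicate inhibition of at least 70% and a set share of replicates each scoring 70 or more; inconclusive = meets just one of the two criteria; inactive = fails both criteria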;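 note: 0% = median of neutral control wells and 100% = median of positive control wells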
CAL PDZ FP-1 – inhibitors of human CAL PDZ peptide binding. Q9HD26. purified CAL PDZ, TMR-peptide fluorescence polarization, 1 h. inhibition, % at 24.9 µM. AID 602252. 300,000 compounds, 0.92% hits;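 active = mean inhibition of at least 30% with at least half of replicates also reaching 30%; inconclusive = no clear call, values can overlap the other calls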;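 note: 0% = DMSO neutral control and 100% = excess unlabeled competitor peptide PRC23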
ATG4B inhibitor – blocks human ATG4B protease cleavage of LC3 substrate; ATG4B cleavage of LC3-PLA2, NBD-HPC fluorescence, 1 h; Q9Y4P1; inhibition, % at 8.33 µM; 340,000 compounds, 0.51% hits; in the data active = inhibition above about 40%
Target sequence (Q9Y4P1 whole entry, looked up): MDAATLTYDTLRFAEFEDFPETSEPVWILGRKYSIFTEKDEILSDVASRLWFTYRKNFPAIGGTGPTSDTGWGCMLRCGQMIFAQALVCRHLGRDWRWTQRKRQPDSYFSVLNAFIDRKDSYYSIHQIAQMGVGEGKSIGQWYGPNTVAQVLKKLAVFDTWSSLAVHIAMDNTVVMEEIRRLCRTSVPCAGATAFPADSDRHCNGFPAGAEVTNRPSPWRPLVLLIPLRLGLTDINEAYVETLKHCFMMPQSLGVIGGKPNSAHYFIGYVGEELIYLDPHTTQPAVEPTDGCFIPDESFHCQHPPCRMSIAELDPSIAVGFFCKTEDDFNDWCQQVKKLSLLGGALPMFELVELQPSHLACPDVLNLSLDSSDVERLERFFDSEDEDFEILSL
CAL PDZ FP-2 – blocks peptide binding to human CAL PDZ domain; purified CAL PDZ, TMR-peptide fluorescence polarization, 1 h; Q9HD26; AID 504414; inhibition, % at 20 µM; 330,000 compounds, 0.02% hits;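 active = highest replicate inhibition of at least 40%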;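 note: plate controls were DMSO neutral control wells for no effect and unlabeled competitor peptide control wells for full effect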
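Test system: purified CerCALP PDZ construct; Compound dosing: one concentration, 20 µM compound; Also added: TMR-labelled reporter peptide T*-PRC34 bound in PDZ groove; Read-out: inhibition from polarization loss; Controls: unlabelled peptide and DMSO controls; Signal: FP readout, S and P plane fluorescence; Incubation: 1 h at RT.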
DiI quench – quenches DiI-HDL fluorescence, an SR-BI assay artifact | shares compounds with SR-BI HDL uptake | cell-free DiI-HDL fluorescence quenching, 30 min | AC50, µM (titrated, usually from 35 µM), for inactives: at the top dose activity change, negative = quenching | 470 compounds, 20% hits;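 active = quenching, a falling signal, with AC50 below a set limit tied to the top valid dose, actives reach about 32 µM in these data; inconclusive = no clear call, values can overlap the other calls; inactive = rising signal, and the rest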
* = called active by the depositor; u = inconclusive; x = no result given.

SMILES	SR-BI uptake up	SR-BI HDL uptake	CAL PDZ FP-1	ATG4B inhibitor	CAL PDZ FP-2	DiI quench
CC(=O)c1cc(C#N)c(SCc2ccccc2C#N)nc1C	-75	75*	-2	-2	-1	-1%
N#CCCN(C(=O)COC(=O)CCc1c[nH]c2ccccc12)c1ccc(F)cc1	16	-16	-3	1	-2	-13%
O=C(N/N=C/c1ccc(Cl)cc1Cl)c1ccncc1	-22	22	-6	-5	-3	x
Cc1nc2c(cnn2-c2ccccc2Cl)c(=O)n1-c1ccc(N2CCC(C)CC2)cc1	-72	72*	2	-17	0	-12%
Cc1cc(C)cc(NC(=O)c2ccc3c(c2)CCN3S(C)(=O)=O)c1	-77	77*	-4	-15	0	3%
CNC(=O)c1cc(NC(=O)N(CCC#N)CCN(C(=O)NC(Cc2ccccc2)C(=O)NC(CC(C)C)C(=O)NC)c2ccccc2)ccc1OC (configuration not stated)	25	-25	-1	-4	-2	x
COc1cccc(-c2csc(N3CCN(C(=O)NC45CC6CC(CC(C6)C4)C5)CC3)n2)c1	17	-17	-4	-6	0	-6%
COc1ccccc1CNC(=O)CN1CCN(c2ccc(C(C)=O)cc2)CC1	x	x	-4	-10	-2	x
CCCCCOC(=O)c1[nH]c2c(c1C)C(=O)CC(c1ccco1)C2 (configuration not stated)	-80	80*	x	10	0	-5%
CCc1ccc2oc(C(=O)N3CCN(C)CC3)cc(=O)c2c1	20	-20	3	-1	0	x
COc1cc(NC(=O)Cc2ccccc2)ccc1NC(=O)Cc1ccccc1	6	-6	2	-2	0	x
Cc1nn(-c2ccccc2)c(N2CCCC2)c1/C=N/NC(=S)Nc1ccccc1C(F)(F)F	-57	57	1	0	1	x
Cc1cc(N2CCN(C(=O)c3ccco3)CC2)n2ncc(-c3ccccc3)c2n1	-78	78*	x	4	1	-9%
Cc1cc(=O)n2nc(N3CCCC(C(=O)Nc4ccc(C)c(C)c4)C3)sc2n1 (configuration not stated)	-67	67	x	-6	-1	x
CCC(=O)N1CCc2cc(-c3csc(NC(=O)c4ccco4)n3)ccc21	-88	88*	-3	-23	1	-1%
Cc1cc(C)cc(NC(=O)CCc2c(C)nn(-c3ccc(N4CCCCC4)nn3)c2C)c1	-79	79*	3	5	0	-3%
Cc1c(F)cccc1NC(=O)c1ccc2c(c1)CCN2S(C)(=O)=O	-50	50	x	5	0	x
COc1ccc2c(c1)CC(C1(O)C(=O)N(C)c3ccccc31)C2=O (configuration not stated)	-85	85*	0	3	0	-5%
O=C(N[C@@H]1C/C=C\C[C@@H](CC(=O)N(CCO)Cc2ccccc2)C(=O)NCCOC1=O)OCC1c2ccccc2-c2ccccc21	-78	78*	-4	0	0	-9%
O=C(c1ccc(Cl)cc1)N1CCC2CC1c1cc(-c3ccccc3)ccc12 (configuration not stated)	-27	27	3	8	0	x
CC1Cc2ccccc2N1CC(=O)Nc1ccc(N2CCOCC2)cc1 (configuration not stated)	-83	83*	-2	-5	-2	-19%
CC(C)(C)OC(=O)C[C@@H]1C/C=C\C[C@H](CC(=O)NCCO)C(=O)N2CCC[C@H]2COC1=O	21	-21	-2	-3	0	x
CCNc1nc(Cl)nc(-c2cn(-c3ccccc3)c3ccccc23)n1	-72	72*	-2	2	-1	4%
COC(=O)[C@@]1(Cc2ccc(F)cc2)[C@H]2c3cc(C(=O)N4CCCC4)n(CCCNc4ncc(C(F)(F)F)cc4Cl)c3C[C@H]2CN1C(=O)c1ccccc1	-30	30	-3	-14	-1	-1%
CCCC[C@@H]1CNCCN1CCCc1cc(OC)c(OC)c(OC)c1	-15	15	-3	6	1	x
Cc1ccc2c(c1)C(=O)C(=O)N2CC(=O)Nc1ccc(N2CCOCC2)cc1	-4	4	-9	-41	-8	-11%
O=c1ccn([C@@H]2O[C@H](CNS(=O)(=O)C3CC3)[C@@H](O)[C@H]2O)c(=O)[nH]1	31	-31	-2	2	1	x
Cc1cc(=O)oc2cc(OC(=O)CCCCCN3C(=O)c4ccccc4C3=O)ccc12	24	-24	-5	6	-3	x
CCOC(=O)C1=C(C)NC(C)=C(C(=O)OCC)C1C(=O)OCC(=O)NC1(C#N)CCCCC1	-4	4	-5	5	-2	x
Clc1ccc(Cn2nnc(-c3ccc(N4CCOCC4)cc3)n2)cc1	-83	83*	-4	3	-1	-6%
